TAAR1 agonist – agonists of human TAAR1; Q96RJ0; CHO RD-HGA16 TAAR1, Fluo-8 calcium fluorescence; vehicle wells 0%, saturating PEA agonist 100%; activation, % at 3 µM; 0.99% of 360,000 active;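 active means activation above the mean activation of all test compounds in the run plus 3 SD, cut at about 38% in these data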
Target sequence (Q96RJ0 whole entry, looked up): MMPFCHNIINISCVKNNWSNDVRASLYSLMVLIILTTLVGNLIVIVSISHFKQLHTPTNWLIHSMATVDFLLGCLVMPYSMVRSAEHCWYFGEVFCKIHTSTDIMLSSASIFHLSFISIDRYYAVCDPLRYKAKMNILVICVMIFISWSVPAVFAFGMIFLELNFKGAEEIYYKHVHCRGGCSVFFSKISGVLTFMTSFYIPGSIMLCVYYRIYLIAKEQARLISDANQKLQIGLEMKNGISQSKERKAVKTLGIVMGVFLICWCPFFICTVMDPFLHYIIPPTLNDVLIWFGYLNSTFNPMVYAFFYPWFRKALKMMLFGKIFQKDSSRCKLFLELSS
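Signal – calcium-sensitive Fluo-8 signal, excitation 470-495, emission 515-575 nm · System – RD-HGA16 (CHO) cells co-expressing Gα16 and hTAAR1 · Incubation – 17-24 h seeding, 75 min 37 °C dye, 30 min RT · Compound dosing – 3 µM single concentration · Repeats – no replicates (n 1)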
CHO parental Ca – counter-screen for OX1R antagonists: effect in parental CHO cells; 0.63% of 330,000 active; AID 463079; parental CHO-K1, ATP-induced calcium, Fluo-8 fluorescence; inhibition, % at 5.6 µM;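 active means inhibition above that plate's mean sample inhibition plus 3 SD, cut at about 26% in these data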;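 further: 0% = ATP-challenged DMSO wells and 100% = DMSO wells without ATP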
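Assay system: untransfected parental CHO cell line. Also added: ATP agonist challenge. Dosing: one dose, 5.6 µM nominal. Measured by: Fluo-8 fluorescence. Read-out: % inhibition. Benchmarks: ATP wells versus no-ATP DMSO wells. Repeats: no replicates.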
TAAR1 antag – antagonists of human TAAR1; Q96RJ0; CHO RD-HGA16 TAAR1, Fluo-8 calcium fluorescence, antagonist; inhibition, % at 3 µM; 1.5% of 360,000 active;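 active means inhibition above a per-plate cutoff, the mean inhibition of test compounds on that plate plus 3 SD, cut at about 49% in these data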;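 further: 0% = DMSO plus EC80 beta-PEA response and 100% = DMSO alone without agonist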
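Material: RD-HGA16 CHO cells with stable hTAAR1 and Gα16; Dosing: single nominal final test compound concentration of 3 µM; Schedule: seeding 17-24 h prior, 75-min 37 °C, 30-min RT dye loading; Detection: kinetic Fluo-8 calcium fluorescence measurement; Measure: % inhibition from peak post-agonist over basal fluorescence ratio; Benchmarks: vehicle and agonist controls.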
GPR7 antag – antagonists of human GPR7 (neuropeptides B/W receptor 1); P48145; GPR7-expressing cells, fluorescence antagonist assay; inhibition, % at 4.4 µM; 1.1% of 290,000 active; in the data active means inhibition above about 16%, passing the limit was not always enough;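 further: cells stimulated with the agonist NPW; 0% = agonist with vehicle and 100% = vehicle without agonist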
Target sequence (P48145 whole entry, looked up): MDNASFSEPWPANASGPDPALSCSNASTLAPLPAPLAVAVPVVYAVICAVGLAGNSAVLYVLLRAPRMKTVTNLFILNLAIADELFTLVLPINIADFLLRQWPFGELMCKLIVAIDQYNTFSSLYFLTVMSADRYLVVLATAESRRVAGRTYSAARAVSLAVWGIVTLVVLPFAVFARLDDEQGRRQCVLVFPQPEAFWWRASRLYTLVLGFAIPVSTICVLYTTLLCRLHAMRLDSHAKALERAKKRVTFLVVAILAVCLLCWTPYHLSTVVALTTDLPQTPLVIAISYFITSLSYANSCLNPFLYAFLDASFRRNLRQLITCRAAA
OX1R antag-1 – blocks the human orexin 1 receptor. O43613. OX1R-expressing cells, FRET antagonist read-out. inhibition, % at 6.6 µM. 1.8% of 330,000 active. AID 485270; in the data active means inhibition mostly above about 38%, no sharp cut-off; inactive means mostly below about 40%;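 further: 0% = agonist challenge alone and 100% = reference antagonist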
OX1R antag-2 – antagonists of human orexin 1 receptor; O43613; 0.43% of 330,000 active; AID 434989; CHO/OX1R cells, Fluo-8 calcium fluorescence, orexin A; inhibition, % at 5 µM;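 active means inhibition above its plate's threshold, mean inhibition of all tested compounds on the plate plus 3 SD, cut at about 37% in these data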;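 further: 0% = orexin A challenge wells and 100% = SB-334867-A antagonist wells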
TAAR1 ag conf – confirmation of human TAAR1 agonists; CHO RD-HGA16 TAAR1, Fluo-8 calcium fluorescence; scaled: DMSO 0%, maximal phenethylamine 100%; shares compounds with TAAR1 agonist; 82% of 2,400 active; activation, % at 3 µM;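 active means activation above a cutoff set at the run's mean compound activation plus 3 SD, cut at about 39% in these data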
Ga16 nonsel ag – counter-screen for TAAR1 agonists: nonselective agonists in parental cells | 50% of 2,400 active | CHO-Ga16 parental, Fluo-8 calcium fluorescence; normalized to maximal ATP response, DMSO zero | activation, % at 3 µM | shares compounds with TAAR1 agonist;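 active means activation above the run cutoff, the mean activation over all tested wells plus 3 SD, cut at about 12% in these data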;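 further: 0% = DMSO wells and 100% = maximal ATP response on the peak over basal ratio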
TAAR1 desens – TAAR1 response desensitization, agonist counter-screen | shares compounds with TAAR1 agonist | CHO RD-HGA16 hTAAR1, Fluo-8 calcium, beta-PEA response inhibition | inhibition, % at 3 µM | 46% of 2,400 active | AID 651951;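 active means inhibition above the run cutoff, the mean inhibition of all test compounds plus 3 SD, cut at about 49% in these data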;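 further: beta-PEA stimulus applied at its EC80; loss of beta-PEA calcium signal after compound pretreatment read as receptor desensitization; 0% = DMSO with beta-PEA at EC80 and 100% = DMSO alone without agonist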
Ga16 antag count – nonselective Ga16 antagonism, counter-screen; AID 651952; shares compounds with TAAR1 agonist; CHO-Ga16 ATP-induced calcium, Fluo-8 fluorescence; 39% of 2,400 active; inhibition, % at 3 µM;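 active means inhibition above the plate's mean compound inhibition plus 3 SD, computed per plate, cut at about 22% in these data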;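 further: 0% = EC80 ATP with DMSO and 100% = DMSO wells without ATP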
* hit, by the source's call. Hits are enriched below; roughly 4.6% of the tested compounds scored in any of these assays.

CC(=O)Nc1ccc(NC(=O)c2ccc(-c3ccccc3Cl)o2)cc1 was read as TAAR1 agonist 58*, TAAR1 antag 54*, TAAR1 ag conf 40*, Ga16 nonsel ag 43*, TAAR1 desens 57* and Ga16 antag count 38*.
For O=C(/C=C/c1ccc(O)c([N+](=O)[O-])c1)c1ccc2ccccc2c1 the results were TAAR1 agonist 66*, CHO parental Ca 6, TAAR1 antag 39, GPR7 antag -17, OX1R antag-1 7, OX1R antag-2 -8, TAAR1 ag conf 32, Ga16 nonsel ag 38*, TAAR1 desens 24 and Ga16 antag count 19.
For COc1ccc(S(=O)(=O)Cc2ccc(C(=O)N3CCc4ccccc4C3)o2)cc1 the results were TAAR1 agonist 61*, CHO parental Ca -11, TAAR1 antag 61*, GPR7 antag 6, OX1R antag-1 9, OX1R antag-2 -34, TAAR1 ag conf 92*, Ga16 nonsel ag 23*, TAAR1 desens 76* and Ga16 antag count 12.
Screening Cc1cc(N/N=C/c2ccc(O)cc2O)nc(N2CCOCC2)n1 returned CHO parental Ca 1, GPR7 antag -10, OX1R antag-1 14, OX1R antag-2 -16, Ga16 nonsel ag 4 and Ga16 antag count 9.
`O=C(N/N=C/c1ccc(F)cc1)c1ccc(OCc2ccccc2)cc1` gave TAAR1 agonist 0, CHO parental Ca -7, TAAR1 antag -2, GPR7 antag 2, OX1R antag-1 2 and OX1R antag-2 -4.
Screening CN(C)c1ccc(C(=O)OCC(=O)Nc2ccc(N3CCOCC3)cc2)cc1 returned TAAR1 agonist 51*, CHO parental Ca -4, TAAR1 antag -6, GPR7 antag -13, OX1R antag-1 6, OX1R antag-2 3, TAAR1 ag conf 2, Ga16 nonsel ag 10, TAAR1 desens 8 and Ga16 antag count 1.
For Cc1csc(NC(=O)c2ccc(OCC3CCCO3)cc2)n1 (centres undefined) the results were TAAR1 agonist 10, CHO parental Ca 3, TAAR1 antag -21, GPR7 antag -14, OX1R antag-1 38 and OX1R antag-2 -13.
`CCc1nc2c(OCC(N)=O)cccn2c1N(C)C(=O)c1cccs1` gave TAAR1 agonist -1 and TAAR1 antag -2.
For CC(Sc1nnc(-c2ccco2)n1C)C(=O)N1C(C)CCCC1C (centres undefined) the results were TAAR1 agonist 2, CHO parental Ca -6, TAAR1 antag -27, GPR7 antag 4, OX1R antag-1 15 and OX1R antag-2 -25.
For Cn1c(CS/C(N)=N/N=C/c2ccccc2)c(Br)c(=O)n1-c1ccccc1 the results were TAAR1 agonist 44*, CHO parental Ca -13, TAAR1 antag -14, GPR7 antag -12, OX1R antag-1 12, OX1R antag-2 -18, TAAR1 ag conf 46*, Ga16 nonsel ag 6, TAAR1 desens -4 and Ga16 antag count 1.
Screening Cc1ccc(S(=O)(=O)CC(O)COc2ccc(C#N)cc2)cc1 (centres undefined) returned TAAR1 agonist 5, CHO parental Ca 7, TAAR1 antag 5, GPR7 antag -9, OX1R antag-1 3 and OX1R antag-2 -17.
For O=Cc1ccc(-n2cccn2)cc1 the results were TAAR1 agonist 323*, CHO parental Ca 3, TAAR1 antag 65*, GPR7 antag -8, OX1R antag-1 1, OX1R antag-2 8, TAAR1 ag conf 0, Ga16 nonsel ag 3, TAAR1 desens 3 and Ga16 antag count 4.
For COc1ccc2c(c1)[nH]c1c(=O)n(CCN3CCOCC3)cnc12 the results were TAAR1 agonist 0, CHO parental Ca -4, TAAR1 antag -30, GPR7 antag -3, OX1R antag-1 6 and OX1R antag-2 3.
CCCCNc1ccc2c3c(cccc13)C(=O)N(CCCC)C2=O was read as TAAR1 agonist 498*, TAAR1 antag 108*, GPR7 antag 37*, TAAR1 ag conf 182*, Ga16 nonsel ag 288*, TAAR1 desens 90* and Ga16 antag count 95*.
Cc1cc(C)nc(N2CCN(c3ncnc4c3cnn4Cc3ccc(Cl)cc3Cl)CC2)n1 was read as CHO parental Ca -6, OX1R antag-1 11 and OX1R antag-2 -6.
`C=CCNc1nc(C(F)(F)F)nc2c1nnn2Cc1ccccc1Cl` gave TAAR1 agonist 50*, CHO parental Ca 10, TAAR1 antag 16, GPR7 antag -23, OX1R antag-1 2, OX1R antag-2 -2, TAAR1 ag conf 54*, Ga16 nonsel ag 35*, TAAR1 desens 9 and Ga16 antag count 4.
For Nc1c(C(=O)Nn2cnnc2)cc([N+](=O)[O-])cc1[N+](=O)[O-] the results were CHO parental Ca -7, GPR7 antag 2, OX1R antag-1 64 and OX1R antag-2 3.
For CCc1cc(=O)oc2cc(OCC(=O)NCCN3CCOCC3)c(Cl)cc12 the results were TAAR1 agonist -1, CHO parental Ca -8, TAAR1 antag -6, GPR7 antag -13, OX1R antag-1 8 and OX1R antag-2 -19.
`Cc1nnc(SCC(=O)NNC(=O)COc2ccc(Br)cc2)n1C` gave TAAR1 agonist 0, CHO parental Ca 0, TAAR1 antag 4, OX1R antag-1 2 and OX1R antag-2 -16.
Screening Cc1sc2ncnc(N/N=C/c3cccc(O)c3)c2c1C returned TAAR1 agonist 9, CHO parental Ca -8, TAAR1 antag -3, GPR7 antag -9, OX1R antag-1 9 and OX1R antag-2 -8.
Screening O=C(/C=C/c1ccco1)N1CCCC(c2ccccc2)C1 (centres undefined) returned TAAR1 agonist 49*, CHO parental Ca -10, TAAR1 antag 18, GPR7 antag -3, OX1R antag-1 8, OX1R antag-2 -22, TAAR1 ag conf 33, Ga16 nonsel ag -1, TAAR1 desens 31 and Ga16 antag count 7.
